Assay results as given in ChEMBL document CHEMBL1157362, “Pharmacokinetics of the anti-human immunodeficiency virus agent 1-(beta-D-dioxolane)thymine in rhesus monkeys” (Antimicrob Agents Chemother, 2007).

Key:
[1] = Systemic clearance in rhesus monkey at 33.3 mg/kg, iv; format: ADME, organism-based, Macaca mulatta; design: dose 33.3 mg/kg, route intravenous; details: in vivo
How it was run: (§1)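 Rhesus monkeys (three) got a single 33.3 mg/kg dose orally by gastric intubation in water, then i.v. in saline after a washout of at least 4 weeks. Animals were under ketamine/Telazol anesthesia. Femoral-vein blood was drawn at 0–24 h. Serum was acetonitrile-extracted with AZT internal standard and assayed by HPLC-UV at 266 nm. Parameters came from a simultaneous two-compartment fit weighted 1/(predicted)2. F was from AUCoral = F x AUCi.v.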

[2] = Central volume of distribution in rhesus monkey at 33.3 mg/kg, iv; format: ADME, organism-based, Macaca mulatta; design: dose 33.3 mg/kg, route intravenous; details: in vivo, read-out: Vc; how it was run: as §1
[3] = Terminal phase half life in rhesus monkey at 33.3 mg/kg, iv; format: ADME, organism-based, Macaca mulatta; design: dose 33.3 mg/kg, route intravenous; details: in vivo; how it was run: as §1
[4] = Volume of distribution at steady state in rhesus monkey at 33.3 mg/kg, iv; format: ADME, organism-based, Macaca mulatta; design: dose 33.3 mg/kg, route intravenous; details: in vivo, read-out: Vdss; how it was run: as §1
[5] = AUC in rhesus monkey at 33.3 mg/kg, iv; format: ADME, organism-based, Macaca mulatta; design: dose 33.3 mg/kg, route intravenous; details: plasma; how it was run: as §1
[6] = Mean residence time in rhesus monkey at 33.3 mg/kg, iv; format: ADME, organism-based, Macaca mulatta; design: dose 33.3 mg/kg, route intravenous; details: in vivo; how it was run: as §1
[7] = Renal clearance in rhesus monkey at 33.3 mg/kg, iv; format: ADME, organism-based, Macaca mulatta, Kidney; design: dose 33.3 mg/kg, route intravenous; details: in vivo, read-out: CL_renal (converted)
How it was run: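 Renal clearance was derived by fitting 0–8 h urinary excretion (HPLC-UV) to dXu/dt = Clrenal x Cp. Cp was the serum concentration predicted by the two-compartment serum fit, and the urine fit was unweighted. Dose was 33.3 mg/kg.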

[8] = AUC in rhesus monkey at 33.3 mg/kg, po; format: ADME, organism-based, Macaca mulatta; design: dose 33.3 mg/kg, route oral; details: plasma; how it was run: as §1
[9] = Mean residence time in rhesus monkey at 33.3 mg/kg, po; format: ADME, organism-based, Macaca mulatta; design: dose 33.3 mg/kg, route oral; details: in vivo; how it was run: as §1
[10] = Tmax in rhesus monkey at 33.3 mg/kg, po; format: ADME, organism-based, Macaca mulatta; design: dose 33.3 mg/kg, route oral; details: in vivo
How it was run: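 Oral gastric-intubation dose of 33.3 mg/kg in water given to rhesus monkeys under ketamine/Telazol anesthesia. Serial femoral-vein serum was sampled from 0.25 to 24 h and assayed by reverse-phase HPLC-UV at 266 nm. Time of peak was taken from a two-compartment model fitted with an absorption lag.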

[11] = Cmax in rhesus monkey at 33.3 mg/kg, po; format: ADME, organism-based, Macaca mulatta; design: dose 33.3 mg/kg, route oral; details: in vivo; how it was run: as §1
[12] = Oral bioavailability in rhesus monkey at 33.3 mg/kg; format: ADME, organism-based, Macaca mulatta; details: in vivo; how it was run: as §1
[13] = Biodistribution in rhesus monkey urine assessed as dose recovered unchanged at 33.3 mg/kg, po after 8 hrs; format: ADME, organism-based, Macaca mulatta; design: dose 33.3 mg/kg, route oral; details: read-out: Drug uptake
How it was run: (§2)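 Monkeys were catheterized and dosed with 33.3 mg/kg by i.v. or oral route under anesthesia. Urine was collected in intervals over 0–8 h. Untreated urine was incubated 12 h at 37°C in acetate/phosphate buffer pH 5.8 and spiked with AZT internal standard. Unchanged drug was quantified by HPLC-UV at 266 nm against urine standard curves of 0.1–100 µg/ml.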

[14] = Biodistribution in rhesus monkey urine assessed as dose recovered unchanged at 33.3 mg/kg, iv after 8 hrs; format: ADME, organism-based, Macaca mulatta; design: dose 33.3 mg/kg, route intravenous; details: read-out: Drug uptake; how it was run: as §2
Rhesus monkey [15] = assay: Drug elimination in rhesus monkey assessed as beta-dioxolane-thymine-glucuronide elimination at 33.3 mg/kg, po; format: ADME, organism-based, Macaca mulatta; design: dose 33.3 mg/kg, route oral; details: in vivo
How it was run: (§3)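 Glucuronide was estimated indirectly in 0–8 h urine after a 33.3 mg/kg i.v. or oral dose. Urine was treated with β-glucuronidase (500 U/ml, freshly prepared) in acetate/phosphate buffer pH 5.8 for 12 h at 37°C. Untreated urine served as the parallel sample. Glucuronide was taken as the difference in parent drug between the two samples by HPLC-UV. Its presence was screened by ESI MS/MS.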

Rhesus monkey [16] = assay: Drug elimination in rhesus monkey assessed as beta-dioxolane-thymine-glucuronide elimination at 33.3 mg/kg, iv; format: ADME, organism-based, Macaca mulatta; design: dose 33.3 mg/kg, route intravenous; details: in vivo; how it was run: as §3
[17] = Drug level in rhesus monkey cerebrospinal fluid at 33.3 mg/kg, iv after 1 hr; format: ADME, organism-based, Macaca mulatta; design: dose 33.3 mg/kg, route intravenous; details: read-out: Drug uptake
How it was run: (§4)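 Cerebrospinal fluid was drawn by cisternal or lumbar tap 1 and 2 h after a 33.3 mg/kg i.v. or oral dose in anesthetized rhesus monkeys. Samples were kept frozen at –70°C. AZT internal standard was added, and the sample was injected directly for HPLC-UV at 266 nm against water-based standards of 0.1–25 µg/ml.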

[18] = Drug level in rhesus monkey cerebrospinal fluid at 33.3 mg/kg, iv after 2 hrs; format: ADME, organism-based, Macaca mulatta; design: dose 33.3 mg/kg, route intravenous; details: read-out: Drug uptake; how it was run: as §4
[19] = Drug level in rhesus monkey cerebrospinal fluid at 33.3 mg/kg, po after 1 hr; format: ADME, organism-based, Macaca mulatta; design: dose 33.3 mg/kg, route oral; details: read-out: Drug uptake; how it was run: as §4
[20] = Drug level in rhesus monkey cerebrospinal fluid at 33.3 mg/kg, po after 2 hrs; format: ADME, organism-based, Macaca mulatta; design: dose 33.3 mg/kg, route oral; details: read-out: Drug uptake; how it was run: as §4
[21] = Ratio of drug level in cerebrospinal fluid to plasma of rhesus monkey at 33.3 mg/kg, iv after 1 hr; format: ADME, organism-based, Macaca mulatta, CSF/Plasma; design: dose 33.3 mg/kg, route intravenous
How it was run: (§5)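 CSF was taken by cisternal or lumbar tap at 1 and 2 h after a 33.3 mg/kg i.v. or oral dose, along with femoral-vein serum. Both were quantified by HPLC-UV at 266 nm with AZT internal standard. The ratio was CSF concentration divided by serum concentration at the same time.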

[22] = Ratio of drug level in cerebrospinal fluid to plasma of rhesus monkey at 33.3 mg/kg, iv after 2 hrs; format: ADME, organism-based, Macaca mulatta, CSF/Plasma; design: dose 33.3 mg/kg, route intravenous; how it was run: as §5
[23] = Ratio of drug level in cerebrospinal fluid to plasma of rhesus monkey at 33.3 mg/kg, po after 1 hr; format: ADME, organism-based, Macaca mulatta, CSF/Plasma; design: dose 33.3 mg/kg, route oral; how it was run: as §5
[24] = Ratio of drug level in cerebrospinal fluid to plasma of rhesus monkey at 33.3 mg/kg, po after 2 hrs; format: ADME, organism-based, Macaca mulatta, CSF/Plasma; design: dose 33.3 mg/kg, route oral; how it was run: as §5
Rhesus monkey [25] = assay: Tlag in rhesus monkey at 33.3 mg/kg, po; details: in vivo
[26] = Oral bioavailability in rhesus monkey at 60 mg/kg; format: ADME, organism-based, Macaca mulatta; details: in vivo
[27] = Oral bioavailability in cynomolgus monkey; format: ADME, organism-based, Macaca fascicularis; details: in vivo
[28] = Oral bioavailability in mouse; format: ADME, organism-based; details: in vivo
[29] = Oral bioavailability in human; format: ADME, organism-based; details: in vivo
[30] = Terminal phase half life in rhesus monkey; format: ADME, organism-based, Macaca mulatta; details: in vivo
[31] = Drug elimination in monkey urine after 30 days; format: ADME, organism-based, Macaca mulatta; details: rhesus monkey, Activity
[32] = Oral bioavailability in rhesus monkey; format: ADME, organism-based, Macaca mulatta; details: in vivo
[33] = Cmax in rhesus monkey; format: ADME, organism-based, Macaca mulatta; details: in vivo
Rhesus monkey [34] = assay: AUC in rhesus monkey; format: ADME, organism-based, Macaca mulatta, Plasma; details: in vivo
[35] = Central volume of distribution in rhesus monkey; format: ADME, organism-based, Macaca mulatta; details: in vivo, read-out: Vc
[36] = Volume of distribution at steady state in rhesus monkey; format: ADME, organism-based, Macaca mulatta; details: in vivo, read-out: Vdss

Cc1cn([C@H]2CO[C@@H](CO)O2)c(=O)[nH]c1=O
clearance [1]: 6 mL/min/kg
Vd [2]: 0.52 L/kg
half-life [3]: 2.16 h
Vd [4]: 1.02 L/kg
AUC [5]: 416 µM·h
MRT [6]: 2.88 h
CL renal [7]: 3 mL/min/kg
AUC [8]: 387 µM·h
MRT [9]: 3.26 h
Tmax [10]: 0.5 h
Cmax [11]: 105 µM
bioavailability [12]: 95%
dose excreted at 8 h [13]: 48%
dose excreted at 8 h [14]: 40%
Drug uptake (Rhesus monkey [15]): 8%
Drug uptake (Rhesus monkey [16]): 4%
concentration at 1 h [17]: 7.8 µM
concentration at 2 h [18]: 12.3 µM
concentration at 1 h [19]: 3.2 µM
concentration at 2 h [20]: 4.2 µM
Kp at 1 h [21]: 0.09
Kp at 2 h [22]: 0.18
Kp at 1 h [23]: 0.05
Kp at 2 h [24]: 0.06
Tlag (Rhesus monkey [25]): 0.51 h

Cc1cn([C@H]2C=C[C@@H](CO)O2)c(=O)[nH]c1=O [STAVUDINE]
bioavailability [26]: 25%
bioavailability [27]: 83%
bioavailability [28]: 100%
bioavailability [29]: 100%
half-life [30]: 0.8 h
dose excreted at 720 h [31]: < 50%

Cc1cn([C@H]2C[C@H](N=[N+]=[N-])[C@@H](CO)O2)c(=O)[nH]c1=O [ZIDOVUDINE]
bioavailability [26]: 90%
half-life [30]: 0.8 h

Nc1nc(=O)n([C@H]2CO[C@@H](CO)O2)cc1F
bioavailability [32]: 38%
Cmax [33]: 34.4 µM
AUC (Rhesus monkey [34]): 197 µM·h
half-life [30]: 2.48 h
Vd [35]: 0.53 L/kg
Vd [36]: 0.53 L/kg

Nc1nc(N)c2ncn([C@H]3CO[C@@H](CO)O3)c2n1 [AMDOXOVIR]
bioavailability [32]: 30%

Nc1nc2c(ncn2[C@H]2CO[C@@H](CO)O2)c(=O)[nH]1
Cmax [33]: 50 µM
